Source: ChEMBL document CHEMBL4014306, “Pyrazolopyrimidines as Potent Stimulators for Transient Receptor Potential Canonical 3/6/7 Channels” (J Med Chem, 2017)
Values belong to the compound of their own block, whether it stands above or below them. Active and inactive are the calls of the source. The rule behind the calls is not given here.

Key:
Type in all cases: cell-based
[1] = molecular target: Transient receptor potential cation channel subfamily A member 1 (Homo sapiens) (UniProt O75762); assay: Inhibition of human TRPA1 expressed in HEK293 cells assessed as decrease in flufenamic acid-evoked increase in intracellular calcium level at 22 uM preincubated for 2 mins followed by flufenamic acid addition measured for 2.5 mins by Fluo8-AM dye-based fluorescence assay relative to control
Chain of Transient receptor potential cation channel subfamily A member 1 (Homo sapiens) (O75762 whole entry): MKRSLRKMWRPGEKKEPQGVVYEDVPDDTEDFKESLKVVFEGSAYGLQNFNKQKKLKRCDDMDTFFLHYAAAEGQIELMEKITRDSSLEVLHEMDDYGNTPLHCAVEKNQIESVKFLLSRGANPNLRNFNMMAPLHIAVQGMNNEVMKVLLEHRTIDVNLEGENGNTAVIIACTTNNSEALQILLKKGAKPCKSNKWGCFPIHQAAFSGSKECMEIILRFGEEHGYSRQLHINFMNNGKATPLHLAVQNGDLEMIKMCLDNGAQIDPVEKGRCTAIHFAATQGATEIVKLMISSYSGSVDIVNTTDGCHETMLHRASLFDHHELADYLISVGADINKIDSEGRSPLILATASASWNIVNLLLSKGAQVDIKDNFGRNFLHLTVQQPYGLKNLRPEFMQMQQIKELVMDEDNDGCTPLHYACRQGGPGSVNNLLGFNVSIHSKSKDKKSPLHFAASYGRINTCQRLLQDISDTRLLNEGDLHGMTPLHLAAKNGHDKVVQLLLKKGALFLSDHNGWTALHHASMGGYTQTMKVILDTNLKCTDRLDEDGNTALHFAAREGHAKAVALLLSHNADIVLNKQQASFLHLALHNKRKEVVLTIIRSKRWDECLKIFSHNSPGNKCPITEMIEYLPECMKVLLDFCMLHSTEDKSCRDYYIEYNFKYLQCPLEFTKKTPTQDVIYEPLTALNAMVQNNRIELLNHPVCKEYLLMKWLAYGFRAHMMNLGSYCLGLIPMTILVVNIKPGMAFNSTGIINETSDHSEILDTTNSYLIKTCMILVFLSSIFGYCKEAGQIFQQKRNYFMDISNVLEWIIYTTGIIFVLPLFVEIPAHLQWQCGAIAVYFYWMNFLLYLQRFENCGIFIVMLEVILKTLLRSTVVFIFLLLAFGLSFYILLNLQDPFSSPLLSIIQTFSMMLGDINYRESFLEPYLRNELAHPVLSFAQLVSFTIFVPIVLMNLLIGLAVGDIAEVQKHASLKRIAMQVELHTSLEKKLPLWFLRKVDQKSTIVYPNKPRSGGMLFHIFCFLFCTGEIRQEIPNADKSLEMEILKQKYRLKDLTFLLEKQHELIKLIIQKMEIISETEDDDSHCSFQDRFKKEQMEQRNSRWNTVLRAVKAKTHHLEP
In short: (§1)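 Same TRP panel as for the stimulation tests, with FMP dye for TRPC4 and M5 and Fluo8-AM for TRPA1, V1 and M8. Compound applied for 2 min before the channel agonist (TRPC4: 1 μM DAMGO). Inhibition of the agonist response measured on a FlexStation at 32 °C.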

[2] = molecular target: T1, Transient receptor potential cation channel subfamily M member 5 (Homo sapiens) (UniProt Q9NZQ8); assay: Inhibition of human TRPM5 expressed in HEK293 cells assessed as decrease in carbachol-evoked membrane depolarization at 22 uM preincubated for 2 mins followed by carbachol addition measured for 2.5 mins by FLIPR membrane potential dye-based fluorescence assay relative to control; in short: as §1
T1 sequence (whole entry): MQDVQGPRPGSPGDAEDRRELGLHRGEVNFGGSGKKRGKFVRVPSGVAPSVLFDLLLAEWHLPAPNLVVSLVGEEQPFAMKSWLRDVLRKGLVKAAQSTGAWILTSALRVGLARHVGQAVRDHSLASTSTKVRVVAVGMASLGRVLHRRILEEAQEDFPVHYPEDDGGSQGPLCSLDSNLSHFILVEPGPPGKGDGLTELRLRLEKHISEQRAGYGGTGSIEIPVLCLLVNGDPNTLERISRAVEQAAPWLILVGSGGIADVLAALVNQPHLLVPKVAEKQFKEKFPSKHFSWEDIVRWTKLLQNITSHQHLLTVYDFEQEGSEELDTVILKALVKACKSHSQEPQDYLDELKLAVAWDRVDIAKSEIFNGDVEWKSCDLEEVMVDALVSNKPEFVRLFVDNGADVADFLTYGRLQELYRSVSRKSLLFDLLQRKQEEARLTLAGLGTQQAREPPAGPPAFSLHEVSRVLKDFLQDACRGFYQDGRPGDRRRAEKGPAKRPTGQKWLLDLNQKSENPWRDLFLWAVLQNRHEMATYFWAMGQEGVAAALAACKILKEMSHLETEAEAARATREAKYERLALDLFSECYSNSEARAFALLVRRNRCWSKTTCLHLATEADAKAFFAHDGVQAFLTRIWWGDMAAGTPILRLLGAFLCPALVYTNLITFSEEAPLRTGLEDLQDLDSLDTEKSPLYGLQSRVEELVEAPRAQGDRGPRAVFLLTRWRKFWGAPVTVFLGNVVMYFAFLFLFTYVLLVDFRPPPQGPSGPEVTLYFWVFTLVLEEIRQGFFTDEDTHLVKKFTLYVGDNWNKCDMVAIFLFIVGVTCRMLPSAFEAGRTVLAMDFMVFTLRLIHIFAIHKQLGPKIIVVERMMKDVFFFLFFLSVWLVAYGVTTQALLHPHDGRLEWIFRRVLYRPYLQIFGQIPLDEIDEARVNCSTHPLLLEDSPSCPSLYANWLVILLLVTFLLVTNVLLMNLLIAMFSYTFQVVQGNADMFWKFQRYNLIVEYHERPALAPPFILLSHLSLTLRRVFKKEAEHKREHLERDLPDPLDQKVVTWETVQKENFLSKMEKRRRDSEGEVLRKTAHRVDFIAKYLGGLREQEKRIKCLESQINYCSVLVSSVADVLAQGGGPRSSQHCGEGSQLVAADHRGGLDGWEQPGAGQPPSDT

[3] = molecular target: T2, Short transient receptor potential channel 3 (Homo sapiens) (UniProt Q13507); assay: Agonist activity at human TRPC3 expressed in HEK293 cells assessed as induction of membrane depolarization measured for 2.5 mins in presence of 2 mM Ca2+ by FLIPR membrane potential dye-based fluorescence assay
T2 sequence (whole entry): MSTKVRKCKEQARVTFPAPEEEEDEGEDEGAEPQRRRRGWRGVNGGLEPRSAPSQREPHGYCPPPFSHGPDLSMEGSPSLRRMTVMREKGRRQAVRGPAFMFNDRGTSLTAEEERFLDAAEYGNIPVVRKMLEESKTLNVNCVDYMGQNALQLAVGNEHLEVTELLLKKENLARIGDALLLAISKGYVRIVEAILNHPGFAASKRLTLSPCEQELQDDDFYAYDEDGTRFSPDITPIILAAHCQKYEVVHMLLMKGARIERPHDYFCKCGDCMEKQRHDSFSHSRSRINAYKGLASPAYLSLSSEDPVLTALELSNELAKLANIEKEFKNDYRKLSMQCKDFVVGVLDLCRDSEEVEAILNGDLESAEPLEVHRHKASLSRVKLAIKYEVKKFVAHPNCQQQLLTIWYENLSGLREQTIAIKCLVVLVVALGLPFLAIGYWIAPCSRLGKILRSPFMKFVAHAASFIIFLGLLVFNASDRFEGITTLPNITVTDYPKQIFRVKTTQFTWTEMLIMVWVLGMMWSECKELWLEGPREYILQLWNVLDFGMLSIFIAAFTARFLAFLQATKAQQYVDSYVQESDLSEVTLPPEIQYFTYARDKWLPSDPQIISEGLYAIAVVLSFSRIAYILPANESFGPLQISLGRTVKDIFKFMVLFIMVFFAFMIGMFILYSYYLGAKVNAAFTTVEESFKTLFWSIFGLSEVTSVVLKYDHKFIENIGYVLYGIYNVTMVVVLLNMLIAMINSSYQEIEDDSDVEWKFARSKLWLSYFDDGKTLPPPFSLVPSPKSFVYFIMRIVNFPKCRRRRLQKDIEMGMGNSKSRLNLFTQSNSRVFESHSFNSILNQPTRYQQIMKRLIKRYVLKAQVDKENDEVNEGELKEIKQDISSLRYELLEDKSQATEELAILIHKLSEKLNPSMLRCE
In short: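 HEK293 cells stably expressing human TRPC3, run on a FlexStation at 32 °C. Loaded with FMP dye, or Fluo-type Ca2+ dye with 2 mM probenecid. Extracellular NaCl/HEPES saline, pH 7.4, with 2 mM Ca2+ (standard) or 0.5 mM Ca2+. Read as F/F0. In 0.5 mM Ca2+, FMP EC50 from a Hill fit, n = 6.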

Rattus norvegicus [4] = species on record: Rattus norvegicus; assay: Agonist activity at TRPC6 in rat primary glomerular mesangial cells assessed as increase in intracellular calcium level at 1 uM by Fluo4-AM dye-based fluorescence assay
In short: (§2)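 Rat glomerular mesangial cells, isolated by graded sieving from male Sprague–Dawley rats, collagenase-digested, cultured in RPMI 1640 with 17% FBS. Grown overnight on coverslips, then loaded with 10 μM Fluo4-AM and 0.02% pluronic F-127 for 1 h at 37 °C in 1 mM Ca2+ saline, pH 7.4. Compound at 1 μM. Confocal imaging, ex 488/em 515 nm, read as F/F0. For the 2-APB condition, 30 μM 2-APB for 2 min beforehand and kept during compound application.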

Rattus norvegicus [5] = species on record: Rattus norvegicus; assay: Agonist activity at TRPC6 in rat primary glomerular mesangial cells assessed as increase in intracellular calcium level at 1 uM in presence of TRPC inhibitor […] by Fluo4-AM dye-based fluorescence assay; in short: as §2

inhibition [1]: < 20%
inhibition [2]: < 20%
Compound: CCOC(=O)N1CCC(c2cc(O)n3nc(C)c(-c4ccc(C(F)(F)F)cc4)c3n2)CC1

Compound: CCOC(=O)N1CCC(c2cc(O)n3nc(C)c(-c4ccc(F)cc4)c3n2)CC1
Activity [3]: inactive

Compound: Cc1nn2c(O)cc(C3CCN(C(=O)OCc4ccccc4)CC3)nc2c1-c1ccc(F)cc1
Activity (Rattus norvegicus [4]): Active
Activity (Rattus norvegicus [5]): inactive
